# Results published in paper PMC8453865 (Clinical Pharmacology in Drug Development, 2021).
# Where “and” joins values, the source holds several entries; their conditions need not be identical. Equal entries are not always repeated.
# Assays:
# CYP3A4/CYP1A2 = details: 14 patients, repeat-dose dabrafenib (HPMC capsules); cited from earlier work
# CYP2C9 = details: 14 patients, repeat-dose dabrafenib (HPMC capsules); cited from earlier work
# OATP1B1 = details: in vitro; cited from earlier work
# OATP1B3 = details: in vitro; cited from earlier work
# [1] = cited from earlier work
# BCRP = details: in vitro; cited from earlier work
# CYP3A4 [2] = details: in vitro, via activation of the pregnane X receptor and constitutive androstane receptor; cited from earlier work
# CYP2B6 = details: in vitro, via activation of the pregnane X receptor and constitutive androstane receptor; cited from earlier work
# [3] = Safety and tolerability in patients; assay type: in vivo, human; details: 16 patients, midazolam 3 mg
# In short: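 Open-label, fixed-sequence study in patients with BRAF V600 mutation–positive tumours. CYP3A and OATP1B1/1B3 probe substrates (3 mg and 10 mg) were given together on day 1, then with the test compound (150 mg twice daily, days 8–23) on days 8 and 22, after an overnight fast of at least 8 h. Monitoring covered physical examination, vital signs, 12-lead ECG, haematology and clinical chemistry, and AEs graded by NCI CTCAE v4.03.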
# CYP3A4 [4] = test: Effect of dabrafenib
# [5] = human, plasma
# OATP1B1/1B3 = test: Effect of dabrafenib; assay type: in vivo, human
# [6] = cited from earlier work; remark: listed apart in the source
# [7] = in vivo; cited from earlier work
# [8] = initial administration of dabrafenib vs midazolam alone
# [9] = repeat dabrafenib dosing 150 mg twice daily (steady state) vs rosuvastatin alone
# [10] = clinical study, coadministration with gemfibrozil
compound,measurement,setting,value
CC(=O)C[C@H](c1ccccc1)c1c(O)c2ccccc2oc1=O [R‐warfarin],decrease in single‐dose AUC,CYP3A4/CYP1A2,33%
CC(=O)C[C@@H](c1ccccc1)c1c(O)c2ccccc2oc1=O [S‐warfarin],decrease in single‐dose AUC,CYP2C9,37%
CC(C)(C(=O)O)c1nc(-c2cccc(NS(=O)(=O)c3c(F)cccc3F)c2F)c(-c2ccnc(N)n2)s1 [carboxy‐dabrafenib],inhibition of OATP1B1,OATP1B1,inhibitors
same,inhibition of OATP1B3,OATP1B3,inhibitors
CC(C)(C)c1nc(-c2cccc(NS(=O)(=O)c3c(F)cccc3F)c2F)c(-c2ccnc(N)n2)s1 [dabrafenib],AUC HPMC/gelatin,[1]; dabrafenib HPMC capsules vs gelatin capsules,1.8 fold
same,median terminal‐phase half‐life (t1/2),[1]; single oral dose of dabrafenib,≈ 8 hours
same,time of peak plasma concentrations after dosing,[1]; single oral dose of dabrafenib,approximately 2 hours
same,oral bioavailability,[1]; single oral dose relative to an intravenous microdose,94.5%
same,inhibition of OATP1B1,OATP1B1,inhibitors
same,inhibition of OATP1B3,OATP1B3,inhibitors
same,inhibition of BCRP,BCRP,inhibitors
same,induction of CYP3A4,CYP3A4 [2],induces
same,induction of CYP2B6,CYP2B6,induces
CC(C)c1nc(-c2cccc(NS(=O)(=O)c3c(F)cccc3F)c2F)c(-c2ccnc(N)n2)s1 [desmethyl‐dabrafenib],inhibition of OATP1B1,OATP1B1,inhibitors
same,inhibition of OATP1B3,OATP1B3,inhibitors
same,inhibition of BCRP,BCRP,inhibitors
CC(C)(CO)c1nc(-c2cccc(NS(=O)(=O)c3c(F)cccc3F)c2F)c(-c2ccnc(N)n2)s1 [hydroxy‐dabrafenib],terminal half‐life of metabolite,[1]; dabrafenib metabolites,582 min
same,inhibition of OATP1B1,OATP1B1,inhibitors
same,inhibition of OATP1B3,OATP1B3,inhibitors
Cc1ncc2n1-c1ccc(Cl)cc1C(c1ccccc1F)=NC2 [midazolam],grade 4 presyncope attributed to midazolam dosing,[3],1 patient
same,change in midazolam AUC0‐∞,CYP3A4 [4]; [8],no change
same,decrease in midazolam Cmax,CYP3A4 [4]; [8],1%
same,effect of dabrafenib on midazolam tmax,CYP3A4 [4]; initial and repeat dabrafenib dosing vs midazolam alone,No effect
same,decrease in midazolam Cmax,CYP3A4 [4]; repeat dabrafenib dosing 150 mg twice daily (steady state) vs midazolam alone,47%
same,Tmax,[5],15 min
CC(C)c1nc(N(C)S(C)(=O)=O)nc(-c2ccc(F)cc2)c1/C=C/[C@@H](O)C[C@@H](O)CC(=O)O [rosuvastatin],increase in rosuvastatin Cmax,OATP1B1/1B3; dabrafenib at initiation of dosing vs rosuvastatin alone,1.9 fold
same,increase in rosuvastatin AUC0‐∞,OATP1B1/1B3; [9],7%
same,increase in rosuvastatin Cmax,OATP1B1/1B3; [9],2.56 fold and 2.6 fold
same,rosuvastatin AUC change with gemfibrozil,[6]; [10],1.9 fold
same,rosuvastatin Cmax change with gemfibrozil,[6]; [10],2.21 fold
same,alteration in the PK parameters of rosuvastatin,"[6]; healthy volunteer study, after 6 days of rifampin (inducer) dosing",no significant alteration
same,rosuvastatin AUC increase with tipranavir/ritonavir,[6]; tipranavir/ritonavir 500 mg/200 mg twice daily for 11 days,26%
same,excreted unchanged in the feces,[7],90%
